ChEMBL document CHEMBL4627400, “Discovery of Dihydropyrrolo[1,2-a]pyrazin-3(4H)-one-Based Second-Generation GluN2C- and GluN2D-Selective Positive Allosteric Modulators (PAMs) of the N-Methyl-d-Aspartate (NMDA) Receptor” (J Med Chem, 2020)
Converted amounts (≈) assume the structure as drawn.

Tests used:
[1] = molecular target: Glutamate NMDA receptor; Grin1/Grin2c (Rattus norvegicus, UniProt P35439+Q00961)
[2] = Half life in C57Bl/6 mouse at 10 mg/kg, ip by LC/MS/MS analysis; type: ADME, organism-based; details: in vivo
Method in brief: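 Male, fed C57BL/6 mice (6–8 weeks) got a single i.p. dose of 10 mg/kg (1 mg/mL) in 50% PEG400/water. […] Brain was homogenized 1:4 in water. Samples were acetonitrile-precipitated and measured by LC-MS/MS against a verapamil internal standard. Brain:plasma was reported from AUClast.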

[3] = molecular target: T1, Glutamate NMDA receptor; Grin1/Grin2c (Rattus norvegicus) (UniProt P35439+Q00961); experiment: Positive allosteric modulation of recombinant rat GluN1a/GluN2C receptor expressed in Xenopus laevis oocytes assessed as increase in glycine/L-glutamate-induced channel current at 30 uM by two-electrode voltage clamp method relative to control; type: cell-based
Method in brief: (§1)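 Oocytes expressing rat GluN1/GluN2C or GluN2D, held at −40 mV in HEPES-buffered Ba2+ solution, pH 7.4, 23 °C. Current given as percent of agonist-alone response. Doubling concentration is the concentration giving 2-fold response; reported as […] log. 6–19 oocytes from 2–3 frogs.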

[4] = molecular target: T2, Glutamate NMDA receptor; Grin1/Grin2a (Rattus norvegicus, UniProt P35439+Q00959); experiment: Positive allosteric modulation of recombinant rat GluN1a/GluN2A receptor expressed in Xenopus laevis oocytes assessed as increase in glycine/L-glutamate-induced channel current at 10 to 30 uM by two-electrode voltage clamp method relative to control; type: cell-based
T2 sequence (Q00959 whole entry, other chains not shown): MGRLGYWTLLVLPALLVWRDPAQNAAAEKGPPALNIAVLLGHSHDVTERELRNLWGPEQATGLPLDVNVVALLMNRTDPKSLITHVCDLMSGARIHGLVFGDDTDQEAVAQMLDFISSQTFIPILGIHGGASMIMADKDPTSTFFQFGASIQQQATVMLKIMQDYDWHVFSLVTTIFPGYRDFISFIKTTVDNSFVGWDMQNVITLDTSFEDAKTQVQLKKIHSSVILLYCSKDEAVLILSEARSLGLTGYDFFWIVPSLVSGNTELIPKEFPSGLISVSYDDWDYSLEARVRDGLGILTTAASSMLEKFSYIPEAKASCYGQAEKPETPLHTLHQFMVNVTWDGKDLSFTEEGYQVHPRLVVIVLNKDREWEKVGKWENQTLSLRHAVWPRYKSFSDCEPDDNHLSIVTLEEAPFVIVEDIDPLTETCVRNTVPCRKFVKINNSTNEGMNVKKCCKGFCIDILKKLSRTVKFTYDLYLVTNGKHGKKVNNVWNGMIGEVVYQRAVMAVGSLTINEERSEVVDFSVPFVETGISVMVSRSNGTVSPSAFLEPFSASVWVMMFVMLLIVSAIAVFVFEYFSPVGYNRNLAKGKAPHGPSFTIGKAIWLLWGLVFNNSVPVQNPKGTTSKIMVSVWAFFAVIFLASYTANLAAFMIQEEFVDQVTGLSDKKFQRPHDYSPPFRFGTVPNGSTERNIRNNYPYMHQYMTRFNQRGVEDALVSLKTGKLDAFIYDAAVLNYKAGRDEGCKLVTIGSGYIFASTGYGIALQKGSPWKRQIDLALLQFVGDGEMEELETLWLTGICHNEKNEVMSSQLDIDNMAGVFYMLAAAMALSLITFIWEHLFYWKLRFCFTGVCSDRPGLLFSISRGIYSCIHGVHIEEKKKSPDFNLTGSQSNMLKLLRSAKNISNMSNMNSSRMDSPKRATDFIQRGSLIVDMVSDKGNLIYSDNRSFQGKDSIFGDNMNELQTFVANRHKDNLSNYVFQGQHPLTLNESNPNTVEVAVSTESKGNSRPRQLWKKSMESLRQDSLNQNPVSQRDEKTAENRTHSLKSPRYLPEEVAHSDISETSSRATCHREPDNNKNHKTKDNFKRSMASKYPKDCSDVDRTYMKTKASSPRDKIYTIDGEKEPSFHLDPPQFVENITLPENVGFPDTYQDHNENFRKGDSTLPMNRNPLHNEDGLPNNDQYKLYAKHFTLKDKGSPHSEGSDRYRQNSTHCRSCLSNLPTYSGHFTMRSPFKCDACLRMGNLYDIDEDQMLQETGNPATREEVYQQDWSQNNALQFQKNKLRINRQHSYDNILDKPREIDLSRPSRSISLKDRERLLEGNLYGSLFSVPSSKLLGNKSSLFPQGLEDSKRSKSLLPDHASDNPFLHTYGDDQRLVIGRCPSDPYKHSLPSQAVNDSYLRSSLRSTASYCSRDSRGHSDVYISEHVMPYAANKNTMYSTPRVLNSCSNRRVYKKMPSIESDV
Method in brief: (§2)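 TEVC at −40 mV, 23 °C, in 90 NaCl/1 KCl/0.5 BaCl/0.005 EDTA/10 HEPES (mM), pH 7.4. Oocytes expressed rat GluN1/GluN2A or GluN1/GluN2B. […] Some GluN2A oocytes were BAPTA-loaded. 4–17 oocytes from 1–3 frogs.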

[5] = molecular target: T3, Ionotropic glutamate receptor NMDA 1/2D (Rattus norvegicus) (UniProt P35439+Q62645); experiment: Positive allosteric modulation of recombinant rat GluN1a/GluN2D receptor expressed in Xenopus laevis oocytes assessed as increase in glycine/L-glutamate-induced channel current at 30 uM by two-electrode voltage clamp method relative to control; type: cell-based
Method in brief: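 Oocytes expressing rat GluN1/GluN2C or GluN2D, held at −40 mV in HEPES-buffered Ba2+ solution, pH 7.4, 23 °C. […] Current given as percent of agonist-alone response. […] Doubling concentration is the concentration giving 2-fold response; reported as […] log. 6–19 oocytes from 2–3 frogs.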

[6] = molecular target: T4, Glutamate NMDA receptor; Grin1/Grin2b (Rattus norvegicus, UniProt P35439+Q00960); experiment: Positive allosteric modulation of recombinant rat GluN1a/GluN2B receptor expressed in Xenopus laevis oocytes assessed as increase in glycine/L-glutamate-induced channel current at 10 to 30 uM by two-electrode voltage clamp method relative to control; type: cell-based
T4 sequence (Q00960 whole entry, other chains not shown): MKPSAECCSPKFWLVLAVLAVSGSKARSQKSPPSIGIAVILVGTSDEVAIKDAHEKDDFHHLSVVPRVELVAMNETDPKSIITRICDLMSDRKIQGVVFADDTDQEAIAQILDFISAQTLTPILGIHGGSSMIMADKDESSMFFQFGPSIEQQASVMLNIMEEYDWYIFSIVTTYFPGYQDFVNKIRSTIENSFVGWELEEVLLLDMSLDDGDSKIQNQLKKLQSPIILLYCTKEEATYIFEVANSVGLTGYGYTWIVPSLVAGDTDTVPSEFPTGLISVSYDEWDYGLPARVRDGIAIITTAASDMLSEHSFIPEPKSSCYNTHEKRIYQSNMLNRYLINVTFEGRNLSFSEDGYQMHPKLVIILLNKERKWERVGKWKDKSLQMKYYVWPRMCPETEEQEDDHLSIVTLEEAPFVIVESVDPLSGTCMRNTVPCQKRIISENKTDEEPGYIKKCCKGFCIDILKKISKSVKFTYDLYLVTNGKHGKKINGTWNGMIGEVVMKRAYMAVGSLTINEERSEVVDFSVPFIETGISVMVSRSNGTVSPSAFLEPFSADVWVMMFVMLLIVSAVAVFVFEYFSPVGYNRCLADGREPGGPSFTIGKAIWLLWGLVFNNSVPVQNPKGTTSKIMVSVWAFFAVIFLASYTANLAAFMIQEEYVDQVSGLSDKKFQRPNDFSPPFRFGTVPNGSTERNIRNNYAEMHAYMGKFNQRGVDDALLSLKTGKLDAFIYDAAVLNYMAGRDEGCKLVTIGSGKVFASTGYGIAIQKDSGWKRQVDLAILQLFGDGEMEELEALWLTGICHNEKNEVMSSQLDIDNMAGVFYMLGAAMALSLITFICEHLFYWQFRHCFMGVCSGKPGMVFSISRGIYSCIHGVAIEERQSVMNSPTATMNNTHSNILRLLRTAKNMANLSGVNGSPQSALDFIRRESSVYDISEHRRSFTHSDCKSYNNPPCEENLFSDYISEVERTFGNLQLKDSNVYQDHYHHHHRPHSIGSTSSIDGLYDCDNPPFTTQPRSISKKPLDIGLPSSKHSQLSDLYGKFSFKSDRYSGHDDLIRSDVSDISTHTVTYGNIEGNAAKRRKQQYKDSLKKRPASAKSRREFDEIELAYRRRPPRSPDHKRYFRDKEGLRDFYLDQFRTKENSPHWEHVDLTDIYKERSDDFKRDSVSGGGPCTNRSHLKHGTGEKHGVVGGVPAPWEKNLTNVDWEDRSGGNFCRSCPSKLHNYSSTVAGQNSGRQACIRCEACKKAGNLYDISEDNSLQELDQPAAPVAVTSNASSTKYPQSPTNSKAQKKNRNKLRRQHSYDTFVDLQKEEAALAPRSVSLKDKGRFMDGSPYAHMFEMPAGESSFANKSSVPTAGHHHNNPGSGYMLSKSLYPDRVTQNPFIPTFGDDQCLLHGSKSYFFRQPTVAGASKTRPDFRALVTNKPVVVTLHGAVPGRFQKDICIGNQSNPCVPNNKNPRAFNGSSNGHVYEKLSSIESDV
Method in brief: as §2

[7] = Aqueous solubility of the compound at pH 7.4 after 30 mins by nephelometric analysis; type: physicochemical; details: buffer
[8] = Drug level in C57Bl/6 mouse plasma at 10 mg/kg, ip measured at 0.25 hrs by LC/MS/MS analysis; type: ADME, organism-based
Method in brief: (§3)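 Fed male mice, 6–8 weeks old, n = 15, 3 per time point. Dosed ip at 10 mg/kg (1 mg/mL) in 50% PEG400/water. […] Brain homogenized 1:4 in water. Samples acetonitrile-precipitated and quantified by LC-MS/MS with verapamil as internal standard.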

[9] = molecular target: Ionotropic glutamate receptor NMDA 1/2D (Rattus norvegicus, UniProt P35439+Q62645)
[10] = Cmax in C57Bl/6 mouse at 10 mg/kg, ip by LC/MS/MS analysis; type: ADME, organism-based; parameters: dose 10 mg/kg, route intraperitoneal; details: in vivo
Method in brief: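 Male fed C57BL/6 mice, 6–8 weeks, given 10 mg/kg i.p. (1 mg/mL, 10 mL/kg) in 50% PEG400/water. […] Samples protein-precipitated with acetonitrile, brain homogenised 1:4 in water, quantified by LC-MS/MS with verapamil internal standard.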

[11] = Protein binding in rat plasma at 1 uM measured after 60 mins by equilibrium dialysis based LC/MS/MS analysis; type: ADME, cell-free; details: read-out: PPB (converted)
[12] = Drug level in C57Bl/6 mouse brain at 10 mg/kg, ip measured at 0.25 hrs by LC/MS/MS analysis; type: ADME, organism-based; details: read-out: Drug uptake
Method in brief: as §3

[13] = molecular target: T1, Glutamate NMDA receptor; Grin1/Grin2c (Rattus norvegicus); experiment: Positive allosteric modulation of recombinant rat GluN1a/GluN2C receptor expressed in Xenopus laevis oocytes assessed as increase in glycine/L-glutamate-induced channel current by measuring log of doubling concentration by two-electrode voltage clamp method; type: cell-based
Method in brief: as §1

[14] = Fraction unbound in rat plasma at 1 uM measured after 60 mins by equilibrium dialysis based LC/MS/MS analysis; type: ADME, cell-free
[15] = Ratio of drug level in brain to plasma in C57Bl/6 mouse at 20 mg/kg, ip by LC/MS/MS analysis; type: ADME, organism-based; details: read-out: BPR
[16] = Half life in C57Bl/6 mouse at 20 mg/kg, ip by LC/MS/MS analysis; type: ADME, organism-based; details: in vivo
[17] = Cmax in C57Bl/6 mouse at 20 mg/kg, ip by LC/MS/MS analysis; type: ADME, organism-based; parameters: dose 20 mg/kg, route intraperitoneal; details: in vivo
[18] = molecular target: T4, Glutamate NMDA receptor; Grin1/Grin2b; experiment: Positive allosteric modulation of recombinant rat GluN1a/GluN2B receptor expressed in Xenopus laevis oocytes assessed as change in 30 to 100 uM glycine/3 uM L-glutamate-induced channel current at 30 uM by two-electrode voltage clamp method (reference value: 79 +/- 1%); type: cell-based; details: read-out: %max
[19] = molecular target: T1, Glutamate NMDA receptor; Grin1/Grin2c (Rattus norvegicus); experiment: Positive allosteric modulation of recombinant rat GluN1a/GluN2C receptor expressed in Xenopus laevis oocytes assessed as change in […]/0.3 uM L-glutamate-induced channel current at 30 uM by two-electrode voltage clamp method (reference value: 19 +/- 3%); type: cell-based
Method in brief: (§4)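 Oocytes expressing rat GluN1/GluN2C or GluN1/GluN2D, TEVC at −40 mV, pH 7.4, 23 °C. […] 30 μM glycine in all solutions per footnote. Vehicle versus drug compared by paired t-test; mean ± SEM.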

[20] = molecular target: T3, Ionotropic glutamate receptor NMDA 1/2D (Rattus norvegicus); experiment: Positive allosteric modulation of recombinant rat GluN1a/GluN2D receptor expressed in Xenopus laevis oocytes assessed as increase in glycine/10 uM L-glutamate-induced channel current at 30 uM in presence of NMDAR antagonist 7-CKA by two-electrode voltage clamp method relative to control; type: cell-based
[21] = molecular target: T3, Ionotropic glutamate receptor NMDA 1/2D (Rattus norvegicus); experiment: Positive allosteric modulation of recombinant rat GluN1a/GluN2D receptor expressed in Xenopus laevis oocytes assessed as increase in 10 uM glycine/L-glutamate-induced channel current at 30 uM in presence of NMDAR antagonist DL-APV by two-electrode voltage clamp method relative to control; type: cell-based
Method in brief: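 GluN1/GluN2D oocytes, TEVC at −40 mV. 30 μM compound applied with 10 μM glycine plus 50 μM DL-APV (glutamate-site antagonist).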

[22] = molecular target: T3, Ionotropic glutamate receptor NMDA 1/2D (Rattus norvegicus); experiment: Positive allosteric modulation of recombinant rat GluN1a/GluN2D receptor expressed in Xenopus laevis oocytes assessed as change in […]/0.3 uM L-glutamate-induced channel current at 30 uM by two-electrode voltage clamp method (reference value: 29 +/- 2%); type: cell-based
Method in brief: as §4

[23] = molecular target: T2, Glutamate NMDA receptor; Grin1/Grin2a; experiment: Positive allosteric modulation of recombinant rat GluN1a/GluN2A receptor expressed in Xenopus laevis oocytes assessed as change in 30 to 100 uM glycine/3 uM L-glutamate-induced channel current at 30 uM by two-electrode voltage clamp method (reference value: 46 +/- 5%); type: cell-based
[24] = molecular target: T1, Glutamate NMDA receptor; Grin1/Grin2c (Rattus norvegicus); experiment: Positive allosteric modulation of recombinant rat GluN1a/GluN2C receptor expressed in Xenopus laevis oocytes assessed as change in 30 uM glycine/0.5 uM L-glutamate-induced channel current at 30 uM by two-electrode voltage clamp method (reference value: 54 +/- 1%); type: cell-based
Method in brief: as §4

[25] = molecular target: T2, Glutamate NMDA receptor; Grin1/Grin2a; experiment: Positive allosteric modulation of recombinant rat GluN1a/GluN2A receptor expressed in Xenopus laevis oocytes assessed as change in 30 uM glycine/3 uM L-glutamate-induced channel current at 30 uM by two-electrode voltage clamp method (reference value: 40 +/- 4%); type: cell-based
[26] = molecular target: T3, Ionotropic glutamate receptor NMDA 1/2D (Rattus norvegicus); experiment: Positive allosteric modulation of recombinant rat GluN1a/GluN2D receptor expressed in Xenopus laevis oocytes assessed as change in 30 uM glycine/0.5 uM L-glutamate-induced channel current at 30 uM by two-electrode voltage clamp method (reference value: 54 +/- 1%); type: cell-based
Method in brief: as §4

[27] = molecular target: T4, Glutamate NMDA receptor; Grin1/Grin2b; experiment: Positive allosteric modulation of recombinant rat GluN1a/GluN2B receptor expressed in Xenopus laevis oocytes assessed as change in 30 uM glycine/3 uM L-glutamate-induced channel current at 30 uM by two-electrode voltage clamp method (reference value: 84 +/- 1%); type: cell-based; details: read-out: %max

Compound: COc1ccc(OCC2c3cccn3CC(=O)N2Cc2cccc(F)c2)cc1 (stereo not given)
- EC50 [1]: 3.16 µM
- t1/2 [2]: 1.07 h
- %max [3]: 350%
- Activity [4]: Not Active
- %max [5]: 350%
- Activity [6]: Not Active
- solubility kinetic at 0.5 h [7]: 74 µM (≈ 28.2 µg/mL)
- concentration at 0.25 h [8]: 1830 nM
- EC50 [9]: 3.16 µM
- Cmax [10]: 1830 nM
- fraction unbound at 1 h, 1 µM [11]: 0.013
- concentration at 0.25 h [12]: 2500 nM

Compound: COc1ccc(OCC2c3ccc(OC)cc3CC(=O)N2CC(F)(F)F)cc1 (stereo not given)
- %max [3]: 330%
- Activity [4]: Not Active
- %max [5]: 160%
- log(activity) [13]: > -4.5
- Activity [6]: Not Active

Compound: COc1ccc(OCC2c3cc(OC)c(OC)cc3CCN2C(=O)c2cccc(Cl)c2)cc1 (stereo not given)
- %max [3]: 230%
- fraction unbound at 1 h, 1 µM [14]: < 0.0001
- %max [5]: 220%
- Kp [15]: 6.7
- half-life [16]: 1.35 h
- Cmax [17]: 2160 nM
- fraction unbound at 1 h, 1 µM [11]: < 0.001

Compound: COc1ccc(OC[C@H]2c3cccn3CC(=O)N2Cc2cccc(F)c2)cc1
- activity at 30 µM [18]: 77%
- EC50 [1]: 3.16 µM
- %max [3]: 410%
- %max [19]: 48%
- %max [5]: 390%
- Activity [20]: 0.4%
- Activity [21]: 2.5%
- solubility kinetic at 0.5 h [7]: 74 µM (≈ 28.2 µg/mL)
- EC50 [9]: 3.16 µM
- %max [22]: 55%
- %max [23]: 53%

Compound: COc1ccc(OC[C@@H]2c3cccn3CC(=O)N2Cc2cccc(F)c2)cc1
- %max [24]: 57%
- %max [25]: 45%
- %max [3]: 100%
- Activity [4]: Not Active
- %max [5]: 88%
- %max [26]: 72%
- Activity [6]: Not Active
- solubility kinetic at 0.5 h [7]: 74 µM (≈ 28.2 µg/mL)
- activity at 30 µM [27]: 85%

Compound: COc1ccc(OC[C@H]2c3cccn3CCN2C(=O)c2cccc(Cl)c2)cc1
- EC50 [1]: 2 µM
- %max [3]: 410%
- Activity [4]: Not Active
- %max [5]: 450%
- Activity [6]: Not Active
- solubility kinetic at 0.5 h [7]: 36 µM (≈ 14.3 µg/mL)
- EC50 [9]: 2 µM

Compound: COc1ccc(OCC2c3sccc3CCN2C(=O)c2cccc(Cl)c2)cc1 (stereo not given)
- EC50 [1]: 3.98 µM
- %max [3]: 280%
- Activity [4]: Not Active
- %max [5]: 350%
- Activity [6]: Not Active
- solubility kinetic at 0.5 h [7]: 46 µM (≈ 19 µg/mL)
- EC50 [9]: 3.98 µM

Compound: COc1ccc(OC[C@H]2c3cccn3CC(=O)N2Cc2cccc(C(F)(F)F)c2)cc1
- EC50 [1]: 0.794 µM
- %max [3]: 280%
- Activity [4]: Not Active
- %max [5]: 330%
- Activity [6]: Not Active
- solubility kinetic at 0.5 h [7]: 57 µM (≈ 24.5 µg/mL)
- EC50 [9]: 0.794 µM
